Measurements taken from paper PMC10925177 (bioRxiv, 2024).

Tests used:
PRMT7 [1] = target: T1, PRMT7 (Homo sapiens, UniProt Q9NVM4); assay: Western blot of PRMT7 protein level in 22Rv1 cells; type: cell-based; details: indicated concentration, 24 h, WB
T1 sequence (Q9NVM4 1-692): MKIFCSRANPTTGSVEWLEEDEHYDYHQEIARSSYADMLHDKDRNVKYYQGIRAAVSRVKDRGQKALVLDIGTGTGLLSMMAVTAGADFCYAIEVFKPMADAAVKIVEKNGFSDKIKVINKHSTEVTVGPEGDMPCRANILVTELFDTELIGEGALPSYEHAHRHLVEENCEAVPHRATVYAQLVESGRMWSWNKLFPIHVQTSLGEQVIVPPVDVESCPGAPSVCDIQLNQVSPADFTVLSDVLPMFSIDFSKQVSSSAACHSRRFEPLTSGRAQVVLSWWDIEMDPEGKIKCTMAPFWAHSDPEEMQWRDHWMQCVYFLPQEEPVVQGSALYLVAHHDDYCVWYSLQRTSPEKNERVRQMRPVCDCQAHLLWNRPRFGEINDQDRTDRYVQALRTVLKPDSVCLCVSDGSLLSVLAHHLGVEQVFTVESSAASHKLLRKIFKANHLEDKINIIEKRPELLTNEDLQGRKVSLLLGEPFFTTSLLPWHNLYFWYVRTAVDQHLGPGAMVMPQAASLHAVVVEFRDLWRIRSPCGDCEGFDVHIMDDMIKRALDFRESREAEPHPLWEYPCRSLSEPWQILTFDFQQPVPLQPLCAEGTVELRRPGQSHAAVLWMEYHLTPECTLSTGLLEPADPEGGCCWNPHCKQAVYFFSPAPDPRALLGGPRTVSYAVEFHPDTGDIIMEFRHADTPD
Method in brief: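 22Rv1 cells were treated with the test compound at the indicated concentrations for 24 h. Cells were lysed in RIPA containing protease inhibitor cocktail, and protein was resolved by SDS-PAGE and transferred to PVDF. Primary antibody was applied overnight at 4 °C, with β-actin as loading control. Blots are representative of two independent experiments.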

PNT2 cells = assay: Cell viability assay; type: cell-based, human; details: 5 days, WST-8 (CCK-8)
Method in brief: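 PNT2 cells were grown at 37 °C in 5% CO2 and treated with serial dilutions of the test compound. The general protocol gives a treatment span of 5–8 days. Viability was measured by CCK-8 (WST-8) absorbance at 450 nm, with 690 nm as reference. IC50 was calculated by curve fitting.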

EZH2 = EZH2 (Homo sapiens, UniProt Q15910); assay: Radioactive methyltransferase assay, EZH2; type: biochemical; details: 10 μM compound
Chain of EZH2 (Q15910 whole entry): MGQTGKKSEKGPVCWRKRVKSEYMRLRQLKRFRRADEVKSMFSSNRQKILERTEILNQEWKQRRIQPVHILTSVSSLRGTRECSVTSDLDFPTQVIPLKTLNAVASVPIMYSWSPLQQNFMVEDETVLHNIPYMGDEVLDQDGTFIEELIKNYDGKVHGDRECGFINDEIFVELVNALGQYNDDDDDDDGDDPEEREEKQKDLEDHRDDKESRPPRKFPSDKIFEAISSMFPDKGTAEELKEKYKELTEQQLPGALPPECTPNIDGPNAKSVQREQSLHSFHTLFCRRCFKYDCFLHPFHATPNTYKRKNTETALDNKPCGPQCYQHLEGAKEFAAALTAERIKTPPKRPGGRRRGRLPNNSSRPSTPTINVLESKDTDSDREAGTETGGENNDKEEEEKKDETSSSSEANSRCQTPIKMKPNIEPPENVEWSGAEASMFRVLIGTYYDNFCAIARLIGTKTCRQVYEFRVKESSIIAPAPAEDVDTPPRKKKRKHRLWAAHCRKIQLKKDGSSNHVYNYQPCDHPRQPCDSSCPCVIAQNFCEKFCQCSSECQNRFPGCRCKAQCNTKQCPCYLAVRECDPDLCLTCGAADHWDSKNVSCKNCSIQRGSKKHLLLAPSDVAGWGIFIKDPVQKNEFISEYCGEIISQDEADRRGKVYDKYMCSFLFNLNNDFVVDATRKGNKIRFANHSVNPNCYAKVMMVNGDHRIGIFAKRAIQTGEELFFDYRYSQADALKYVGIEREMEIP
Chain of EZH2 (O75530 whole entry partner): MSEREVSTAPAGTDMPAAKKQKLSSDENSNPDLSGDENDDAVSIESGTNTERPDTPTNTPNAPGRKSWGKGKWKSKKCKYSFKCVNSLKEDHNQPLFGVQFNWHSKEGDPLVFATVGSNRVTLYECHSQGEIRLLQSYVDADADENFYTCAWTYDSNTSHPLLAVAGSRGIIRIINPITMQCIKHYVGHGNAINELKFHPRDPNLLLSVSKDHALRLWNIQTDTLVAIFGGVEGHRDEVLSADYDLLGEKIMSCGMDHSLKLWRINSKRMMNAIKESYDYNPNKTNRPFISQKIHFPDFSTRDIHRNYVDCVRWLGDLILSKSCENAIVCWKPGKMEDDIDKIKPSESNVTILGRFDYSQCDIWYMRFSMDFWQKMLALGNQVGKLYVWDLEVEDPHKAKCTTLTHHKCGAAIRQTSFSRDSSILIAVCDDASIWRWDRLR
Chain of EZH2 (Q15022 whole entry partner): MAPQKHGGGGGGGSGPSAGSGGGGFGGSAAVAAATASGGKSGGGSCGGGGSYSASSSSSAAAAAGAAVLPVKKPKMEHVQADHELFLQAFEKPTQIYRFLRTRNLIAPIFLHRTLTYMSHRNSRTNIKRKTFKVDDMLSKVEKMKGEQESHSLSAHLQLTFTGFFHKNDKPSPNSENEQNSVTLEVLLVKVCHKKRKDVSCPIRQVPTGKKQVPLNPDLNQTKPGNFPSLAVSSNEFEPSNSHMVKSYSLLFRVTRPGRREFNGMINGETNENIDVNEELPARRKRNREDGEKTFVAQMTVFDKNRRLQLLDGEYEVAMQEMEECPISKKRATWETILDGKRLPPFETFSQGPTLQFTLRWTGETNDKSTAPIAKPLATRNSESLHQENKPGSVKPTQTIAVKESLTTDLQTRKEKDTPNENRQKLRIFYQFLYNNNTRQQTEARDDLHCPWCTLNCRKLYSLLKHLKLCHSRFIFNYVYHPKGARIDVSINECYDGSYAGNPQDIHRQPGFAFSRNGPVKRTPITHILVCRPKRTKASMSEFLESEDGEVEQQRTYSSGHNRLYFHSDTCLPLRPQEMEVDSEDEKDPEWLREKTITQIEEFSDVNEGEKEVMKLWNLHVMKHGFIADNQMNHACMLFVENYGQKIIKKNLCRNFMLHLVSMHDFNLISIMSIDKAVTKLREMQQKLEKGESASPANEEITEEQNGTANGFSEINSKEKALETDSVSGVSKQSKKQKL
Chain of EZH2 (Q09028 whole entry partner): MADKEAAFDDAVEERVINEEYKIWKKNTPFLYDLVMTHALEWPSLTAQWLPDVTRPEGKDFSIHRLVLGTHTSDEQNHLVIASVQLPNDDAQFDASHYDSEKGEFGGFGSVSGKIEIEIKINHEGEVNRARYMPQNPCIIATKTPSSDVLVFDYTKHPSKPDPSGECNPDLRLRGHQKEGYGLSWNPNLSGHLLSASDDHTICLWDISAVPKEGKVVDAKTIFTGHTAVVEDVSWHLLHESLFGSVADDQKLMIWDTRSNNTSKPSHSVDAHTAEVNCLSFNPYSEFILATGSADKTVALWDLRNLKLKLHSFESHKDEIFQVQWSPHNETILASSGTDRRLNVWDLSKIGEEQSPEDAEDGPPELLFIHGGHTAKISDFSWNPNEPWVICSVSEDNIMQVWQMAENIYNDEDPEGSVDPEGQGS
Chain of EZH2 (Q6ZN18 whole entry partner): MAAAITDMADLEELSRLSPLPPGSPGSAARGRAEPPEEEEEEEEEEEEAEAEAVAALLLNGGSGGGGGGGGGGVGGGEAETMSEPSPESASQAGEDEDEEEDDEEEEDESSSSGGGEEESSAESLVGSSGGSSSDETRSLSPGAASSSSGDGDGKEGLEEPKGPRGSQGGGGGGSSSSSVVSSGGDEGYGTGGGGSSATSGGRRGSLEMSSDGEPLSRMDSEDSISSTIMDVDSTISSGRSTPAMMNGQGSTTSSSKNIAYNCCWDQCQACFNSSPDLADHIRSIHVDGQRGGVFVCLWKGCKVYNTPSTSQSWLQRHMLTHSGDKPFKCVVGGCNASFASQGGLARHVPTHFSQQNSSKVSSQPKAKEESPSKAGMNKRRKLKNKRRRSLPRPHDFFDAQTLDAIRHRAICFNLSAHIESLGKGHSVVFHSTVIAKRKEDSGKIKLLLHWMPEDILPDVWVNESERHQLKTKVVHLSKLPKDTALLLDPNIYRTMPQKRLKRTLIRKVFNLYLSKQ

GLP = target: T2, GLP (Homo sapiens, UniProt Q9H9B1); assay: Western blot of GLP protein levels in cancer cells; type: cell-based
T2 sequence (Q9H9B1 1-1298): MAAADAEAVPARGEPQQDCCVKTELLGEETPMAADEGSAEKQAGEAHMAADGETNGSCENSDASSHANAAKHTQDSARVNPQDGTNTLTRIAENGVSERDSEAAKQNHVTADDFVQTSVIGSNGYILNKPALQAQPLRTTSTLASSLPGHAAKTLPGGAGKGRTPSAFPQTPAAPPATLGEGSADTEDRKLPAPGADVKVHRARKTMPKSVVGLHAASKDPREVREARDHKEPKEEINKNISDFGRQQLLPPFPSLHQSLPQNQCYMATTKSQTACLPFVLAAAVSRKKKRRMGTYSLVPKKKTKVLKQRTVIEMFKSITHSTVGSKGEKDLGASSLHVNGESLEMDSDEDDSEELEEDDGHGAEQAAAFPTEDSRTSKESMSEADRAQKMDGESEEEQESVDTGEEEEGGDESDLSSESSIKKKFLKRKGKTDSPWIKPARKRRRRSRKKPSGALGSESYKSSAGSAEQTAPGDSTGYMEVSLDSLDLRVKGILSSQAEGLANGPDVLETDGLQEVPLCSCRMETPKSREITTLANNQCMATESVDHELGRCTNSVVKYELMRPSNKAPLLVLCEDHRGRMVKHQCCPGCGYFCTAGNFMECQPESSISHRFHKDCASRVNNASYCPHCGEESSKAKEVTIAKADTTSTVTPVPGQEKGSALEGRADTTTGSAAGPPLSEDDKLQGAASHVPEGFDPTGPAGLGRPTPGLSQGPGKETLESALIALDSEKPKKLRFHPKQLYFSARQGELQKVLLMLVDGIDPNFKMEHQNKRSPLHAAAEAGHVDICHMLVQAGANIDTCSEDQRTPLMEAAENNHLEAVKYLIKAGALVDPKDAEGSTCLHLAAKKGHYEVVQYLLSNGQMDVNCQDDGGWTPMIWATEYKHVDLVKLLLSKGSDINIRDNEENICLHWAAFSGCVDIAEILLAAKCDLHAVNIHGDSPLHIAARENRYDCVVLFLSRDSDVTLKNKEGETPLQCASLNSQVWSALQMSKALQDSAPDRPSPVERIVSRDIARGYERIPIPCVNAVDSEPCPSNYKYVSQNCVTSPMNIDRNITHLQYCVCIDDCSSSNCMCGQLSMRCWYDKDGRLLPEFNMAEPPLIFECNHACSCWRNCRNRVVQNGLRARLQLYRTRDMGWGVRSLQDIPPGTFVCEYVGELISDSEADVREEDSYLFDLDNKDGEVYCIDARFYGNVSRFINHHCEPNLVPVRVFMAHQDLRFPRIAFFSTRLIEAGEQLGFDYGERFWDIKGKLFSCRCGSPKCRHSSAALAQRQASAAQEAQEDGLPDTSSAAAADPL
Method in brief: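 Cells (22Rv1, K562, H1299) were treated for 24 h at the indicated concentrations; 22Rv1 time courses were run at 3 μM. Cells were lysed in RIPA with protease inhibitors, and 10–30 μg of protein was resolved by SDS-PAGE and transferred to PVDF. Blots were probed overnight at 4 °C, with vinculin/β-actin as loading controls. Band intensity was normalised to DMSO, with n = 2 independent experiments (mean ± SD).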

PRMT7 [2] = target: T1, PRMT7; assay: Radioactive methyltransferase assay, PRMT7; type: biochemical; details: 10 μM compound
Method in brief: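 The selectivity screen covered 21 protein methyltransferases in radioisotope-based MT HotSpot methyltransferase assays run by a contract laboratory. Test compound was at 10 μM. Each assay was run in duplicate and reported as mean ± SD of the two replicates.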

Structure (SMILES): COc1cc2c(NC3CCN(CCCC(=O)NCCCCCCCCCCCC(=O)N[C@H](C(=O)N4C[C@H](O)C[C@H]4C(=O)NCc4ccc(-c5scnc5C)cc4)C(C)(C)C)CC3)nc(N3CCC(F)(F)CC3)nc2cc1OCCCN1CCCC1 [Compound 10, (2S,4R)-1-((S)-2-(12-(4-(4-((2-(4,4-difluoropiperidin-1-yl)-6-methoxy-7-(3-(pyrrolidin-1-yl)propoxy)quinazolin-4-yl)amino)piperidin-1-yl)butanamido)dodecanamido)-3,3-dimethylbutanoyl)-4-hydroxy-N-(4-(4-methylthiazol-5-yl)benzyl)pyrrolidine-2-carboxamide]
- PRMT7 degradation (PRMT7 [1]): cannot induce the degradation
- cell viability of normal prostate cells (PNT2 cells): does not affect the cell viability
- inhibition of EZH2 (EZH2): moderately inhibited
- GLP degradation, in words (GLP; 22Rv1 cells, 1 μM, 24 h, WB (Figure 3A)): potently induced degradation
- duration of GLP degradation effect (GLP; 22Rv1 cells, 3 μM): up to 48 h
- time at which GLP degradation was first observed (GLP; 22Rv1 cells, 3 μM): 4 h
- time to complete GLP degradation (GLP; 22Rv1 cells, 3 μM): around 24 h
- GLP degradation, in words (GLP; H1299 cells, 3 μM, 24 h, WB): degraded
- GLP degradation, in words (GLP; K562 cells, 3 μM, 24 h, WB): induced G9a and GLP degradation
- DC50 (GLP; read-out: half-maximal degradation concentration (DC50) for GLP, 22Rv1 cells, 24 h, WB): 260 ± 53 nM
- inhibition of PRMT7 (PRMT7 [2]): moderately inhibited
